Results on 40 molecules are retold here after ChEMBL document CHEMBL4513216, “Probing the Open Global Health Chemical Diversity Library for Multistage-Active Starting Points for Next-Generation Antimalarials” (ACS Infect Dis, 2020).

Structures are written as SMILES.

The series in a line: Toxicity liver stage against HepG2, at 10uM. Format: cell-based. The arrangement: test concentration 10 uM, cell line HepG2-A16-CD81EGFP. The conditions noted are these: human, HepG2-A16-CD81EGFP cells; read-out: INHIBITION
In short, it runs like this: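 Uninfected HepG2-A16-CD81EGFP cells, 3 × 10^3 per well, 1536-well, plated on prespotted compound at 10 μM final, parasite-free screening media added to match infected plates; puromycin 10 μM positive, DMSO 0.5% negative; run in parallel with 48 h PbLuc assay at 37 °C, 5% CO2; viability by CellTiter-Glo luminescence, normalized to controls.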
For `CC(C)Cc1nc(NC(=O)c2cc(-c3cccnc3)n[nH]2)n[nH]1`, the cytotoxicity at 10 µM was 2.34%.

In the case of `CCS(=O)(=O)NCC1CCN(c2cnccn2)CC1`, the cytotoxicity at 10 µM was 10.3%.

For the molecule `Cc1ccc2c(n1)N(Cc1cccnc1)CCN(C(=O)C1CC=CC1)C2`, the cytotoxicity at 10 µM amounted to 8.07%.

Turning to `CN(Cc1cccnc1)[C@@H]1CN(c2ncc(F)cn2)[C@@H]2CCCO[C@H]12`, the cytotoxicity at 10 µM amounted to 0.559%.

Turning to `CC(C)(CO)NCc1nn(Cc2ccccc2)nc1-c1ccccc1`, the cytotoxicity at 10 µM is -6.69%.

On to `NC(=O)c1c(-c2ccc(Cl)cc2)csc1NC(=O)CCC(=O)O`, for which the cytotoxicity at 10 µM stood at 13.8%.

With `CCOCCCNC(=O)c1cc(C)nc(N2CCCCC2)n1`, the cytotoxicity at 10 µM turned out to be 8.52%.

Consider `COCc1cccc(S(=O)(=O)N2CCSCC2)c1`, for which the cytotoxicity at 10 µM was 8.19%.

In the case of `CCC(=O)Nc1nnc(CCOc2ccc(OC)cc2)s1`, the cytotoxicity at 10 µM came to 6.31%.

For the molecule `Cc1cc(C)n(CCC(=O)N2CCC(c3nc(C(C)C)no3)CC2)n1`, the cytotoxicity at 10 µM was -16.1%.

Take `CSCC[C@@H]1CN2CCC[C@H]2CN1Cc1coc2ccc(C)cc2c1=O`: the cytotoxicity at 10 µM is 2.89%.

Take `CN(CC1(O)CCCN(c2ccccn2)C1)C(=O)CCc1cccs1` (stereo not given): the cytotoxicity at 10 µM is -26.9%.

Consider `CS(=O)(=O)N1Cc2ccccc2CC2(CCN(Cc3ccccn3)C2)C1` (stereo not given), for which the cytotoxicity at 10 µM is 4.51%.

`CCNC(=O)NC1CCC(Oc2ccccc2C#N)CC1` (stereo not given): the cytotoxicity at 10 µM is -9.08%.

For `Cn1cc(C(=O)Nc2cccc(-c3ccc4c(c3)CCO4)n2)ccc1=O`, the cytotoxicity at 10 µM came out at 3.72%.

Regarding `O=C(CCn1cnc2ccccc21)N1CCN2CCCCC2C1` (stereo not given), the cytotoxicity at 10 µM is -4.34%.

Take `NCC(CO)Cc1ccc(C(F)(F)F)cc1` (stereo not given): the cytotoxicity at 10 µM stood at 4.42%.

For `COc1ccc(CC(=O)NCCn2nc3ccccn3c2=O)cc1`, the cytotoxicity at 10 µM was -8.61%.

`CCOc1ccc(NC(=O)N2CCNC(=O)C2)c(C(F)(F)F)c1`: the cytotoxicity at 10 µM stood at 7.09%.

For `COc1cc(CN(C)C(=O)Nc2cc(C)on2)ccc1SC`, the cytotoxicity at 10 µM was -10.7%.

As to `CNC(=O)c1cnc(/C=C/c2ccc(OC)c(O)c2)s1`, the cytotoxicity at 10 µM is -11.1%.

Take `CCCn1nc2c(cc1=O)CN(Cc1cc(C)on1)CC2`: the cytotoxicity at 10 µM is -13.9%.

On to `CCc1ncc(C(=O)N2CCCOC(Cn3cccn3)C2)cn1` (stereo not given), for which the cytotoxicity at 10 µM is -0.95%.

As for `CC(C)c1cc(C(=O)N2CCCC3(CCNC3)C2)no1` (stereo not given), the cytotoxicity at 10 µM stood at 5.28%.

As to `CN(C)C[C@@H]1CN(C(=O)c2cc(F)ccc2F)C[C@@H]1CO`, the cytotoxicity at 10 µM came to 7.45%.

Consider `CCCc1cc(C(=O)N2CCCC2c2cccnc2)[nH]n1` (stereo not given), for which the cytotoxicity at 10 µM is -9.81%.

As for `CCCS(=O)(=O)N1CCN(c2cc(-n3cnc(C)c3C)nc(C)n2)CC1`, the cytotoxicity at 10 µM is -8.51%.

For `Cc1nccn1C1CCCN(C(=O)c2ccc3nncn3c2)C1` (stereo not given), the cytotoxicity at 10 µM was -2.42%.

For the molecule `Cc1nc(CN(C)C2CCCN(Cc3noc(C4CC4)n3)C2)oc1C` (stereo not given), the cytotoxicity at 10 µM is -2.34%.

For `Cc1noc(C)c1CN(C)C(=O)NC1CCC(O)CC1` (stereo not given), the cytotoxicity at 10 µM was -9.21%.

For `CCOc1ccc(C(=O)N2CCCCC2Cn2nc(C)cc2C)cn1` (stereo not given), the cytotoxicity at 10 µM worked out at 6.6%.

On to `Cc1nc(C)n(CC2CCCN(CCCOc3ccc(F)cc3)C2)n1` (stereo not given), for which the cytotoxicity at 10 µM is -3.08%.

Turning to `O=C(c1ccc2c(c1)COC2)N1CCC(Nc2cccnn2)CC1`, the cytotoxicity at 10 µM is -13.1%.

As for `O=C(NCCC1=CCCCC1)NCc1nnc2n1CCC2`, the cytotoxicity at 10 µM was -5.6%.

Turning to `CC(C)(C)c1ncc(C(=O)NCCS(N)(=O)=O)s1`, the cytotoxicity at 10 µM is -9.58%.

Regarding `COc1ccc(C2=CCN(C(=O)C3CC(=O)N(C4CC4)C3)CC2)cc1` (stereo not given), the cytotoxicity at 10 µM is -6.66%.

As for `CN1CCN(C(=O)c2ccc(=O)n(C)c2)Cc2ccccc21`, the cytotoxicity at 10 µM was -10.2%.

Turning to `O=C(Nc1nccs1)N(CCO)Cc1ccsc1`, the cytotoxicity at 10 µM came to 1.4%.

In the case of `Cc1cnn(CC2CCCCN2C(=O)c2cc(Cl)c[nH]2)c1` (stereo not given), the cytotoxicity at 10 µM is -5.4%.

Take `c1cc(-c2nc(CN3CCn4c(nnc4C4CC4)C3)cs2)cs1`: the cytotoxicity at 10 µM is -2.22%.
